ChEMBL document CHEMBL4145618, “Constraining Endomorphin-1 by β,α-Hybrid Dipeptide/Heterocycle Scaffolds: Identification of a Novel κ-Opioid Receptor Selective Partial Agonist” (J Med Chem, 2018)
The source made the active and inactive calls.

Assays:
[1] = target: T1, Mu-type opioid receptor (Homo sapiens, UniProt P35372); assay: Agonist activity at human mu opioid receptor expressed in HEK293 assessed as inhibition forskolin-induced cAMP accumulation at 0.00001 to 100 uM after 15 mins by EIA relative to control; type: functional, cell-based
T1 sequence (P35372 whole entry): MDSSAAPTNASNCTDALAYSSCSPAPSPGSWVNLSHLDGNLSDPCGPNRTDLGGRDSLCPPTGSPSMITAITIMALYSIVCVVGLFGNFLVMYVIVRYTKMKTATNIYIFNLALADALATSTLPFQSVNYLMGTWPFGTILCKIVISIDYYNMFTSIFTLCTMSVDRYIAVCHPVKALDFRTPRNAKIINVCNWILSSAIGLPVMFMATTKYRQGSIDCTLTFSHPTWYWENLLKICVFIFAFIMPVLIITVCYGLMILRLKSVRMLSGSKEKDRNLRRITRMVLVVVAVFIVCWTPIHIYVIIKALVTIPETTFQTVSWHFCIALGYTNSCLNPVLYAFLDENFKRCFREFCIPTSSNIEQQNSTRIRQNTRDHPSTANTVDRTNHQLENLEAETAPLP
Summary of the method: (§1)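 Whole HEK-293 cells stably expressing human KOR or MOR, in serum-free medium with 0.5 mM IBMX. Cells exposed 15 min at 37°C to 10 µM forskolin, with or without test agent. KOR co-treatment run: U50,488 1 pM–100 µM with or without 1 µM test agent. cAMP measured by enzyme immunoassay.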

[2] = target: Delta-type opioid receptor (Homo sapiens, UniProt P41143); assay: Displacement of [3H]diprenorphine from human delta opioid receptor expressed in HEK293 cell membranes after 2 hrs by liquid scintillation spectrometry
Delta-type opioid receptor, sequence (P41143 whole entry): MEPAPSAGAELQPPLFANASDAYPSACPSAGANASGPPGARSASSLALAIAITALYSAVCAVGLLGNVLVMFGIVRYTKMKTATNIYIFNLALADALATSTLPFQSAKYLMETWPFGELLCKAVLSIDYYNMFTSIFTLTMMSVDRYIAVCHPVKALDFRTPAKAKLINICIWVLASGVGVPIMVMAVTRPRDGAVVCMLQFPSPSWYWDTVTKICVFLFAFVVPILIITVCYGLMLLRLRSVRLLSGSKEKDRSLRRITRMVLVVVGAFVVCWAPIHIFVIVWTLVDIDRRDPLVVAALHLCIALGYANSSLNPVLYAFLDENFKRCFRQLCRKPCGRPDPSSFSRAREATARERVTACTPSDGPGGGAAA

[3] = Drug metabolism in mouse serum assessed as compound hydrolysis after 4 hrs by RP-HPLC analysis; type: ADME, cell-free; details: read-out: Drug metabolism
Summary of the method: (§2)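 Peptides incubated in mouse serum at 37°C for up to 4 h and sampled over time. Enzymatic activity stopped with cold acetonitrile, then centrifuged. Intact peptide in the supernatant quantified by reversed-phase HPLC, with ESI-MS analysis.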

[4] = target: T1, Mu-type opioid receptor; assay: Displacement of [3H]DAMGO from human mu opioid receptor expressed in HEK293 cell membranes after 2 hrs by liquid scintillation spectrometry
Summary of the method: (§3)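 Membranes from HEK-293 cells stably expressing human opioid receptors. Radioligands: [3H]DAMGO for MOR, [3H]diprenorphine for DOR, [3H]U69,593 for KOR. Competitor range 10^-12–10^-4 M, 120 min at 25°C, Tris-HCl buffer with 0.3% BSA. Unlabelled ligands defined nonspecific binding. Bound label collected on 0.3% polyethylenimine-presoaked filters and counted by liquid scintillation. Ki from IC50 via Cheng-Prusoff.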

[5] = target: T2, Kappa-type opioid receptor (Homo sapiens, UniProt P41145); assay: Displacement of [3H]U69,593 from human kappa opioid receptor expressed in HEK293 cell membranes after 2 hrs by liquid scintillation spectrometry; summary of the method: as §3
T2 sequence (P41145 whole entry): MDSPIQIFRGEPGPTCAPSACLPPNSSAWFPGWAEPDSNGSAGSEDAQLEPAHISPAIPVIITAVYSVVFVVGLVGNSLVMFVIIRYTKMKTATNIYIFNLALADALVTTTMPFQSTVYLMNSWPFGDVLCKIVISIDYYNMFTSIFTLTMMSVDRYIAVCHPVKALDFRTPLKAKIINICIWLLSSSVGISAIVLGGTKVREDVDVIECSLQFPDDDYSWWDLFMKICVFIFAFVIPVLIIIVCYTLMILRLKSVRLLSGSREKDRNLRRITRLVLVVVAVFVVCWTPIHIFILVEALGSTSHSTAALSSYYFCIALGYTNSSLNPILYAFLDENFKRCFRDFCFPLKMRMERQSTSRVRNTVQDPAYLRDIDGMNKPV

[6] = target: T1, Mu-type opioid receptor; assay: Agonist activity at human mu opioid receptor expressed in HEK293 assessed as inhibition forskolin-induced cAMP accumulation after 15 mins by EIA; type: functional, cell-based; summary of the method: as §1
[7] = target: T2, Kappa-type opioid receptor; assay: Agonist activity at human kappa opioid receptor expressed in HEK293 assessed as inhibition forskolin-induced cAMP accumulation after 15 mins by EIA; type: functional, cell-based; summary of the method: as §1
[8] = tested on: Mus musculus; assay: Antinociceptive activity in CD1 mouse assessed as increase in latency to response at 20 mg/kg, ip measured at 30 mins post dose by tail immersion test relative to control; type: functional
Summary of the method: (§4)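 Mouse warm-water tail immersion at 52 ± 0.5 °C. Control withdrawal latency recorded before dosing; only mice responding within 5 s were used. Vehicle or compound given ip at 10 or 20 mg/kg. Where stated, norBNI 10 mg/kg given 30 min before compound. Test latency taken with 10 s cutoff. MPE% = 100 × (TL − CL)/(10 − CL); n = 6.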

[9] = tested on: Mus musculus; assay: Antinociceptive activity in CD1 mouse assessed as increase in latency to response at 10 mg/kg, ip measured at 15 mins post dose by tail immersion test; type: functional, organism-based; summary of the method: as §4
[10] = Drug metabolism in mouse serum assessed as compound hydrolysis after 1 hr by RP-HPLC analysis; type: ADME, cell-free; details: read-out: Drug metabolism; summary of the method: as §2
[11] = target: T2, Kappa-type opioid receptor; assay: Agonist activity at human kappa opioid receptor expressed in HEK293 assessed as inhibition forskolin-induced cAMP accumulation at 0.00001 to 100 uM after 15 mins by cAMP EIA relative to control; type: functional, cell-based; summary of the method: as §1
[12] = tested on: Mus musculus; assay: Antinociceptive activity in CD1 mouse assessed as increase in latency to response at 20 mg/kg, ip measured at 15 mins post dose in presence of KOR antagonist nor-BNI by tail immersion test; type: functional, organism-based; summary of the method: as §4
[13] = target: T2, Kappa-type opioid receptor; assay: Agonist activity at human kappa opioid receptor expressed in HEK293 assessed as inhibition forskolin-induced cAMP accumulation at 1 uM after 15 mins in presence of U50,488 by EIA; type: functional, cell-based; summary of the method: as §1
[14] = tested on: Mus musculus; assay: Antinociceptive activity in CD1 mouse assessed as increase in latency to response at 20 mg/kg, ip measured at 15 mins post dose by tail immersion test relative to control; type: functional; summary of the method: as §4

N[C@@H](Cc1ccc(O)cc1)C(=O)N1CCC[C@H]1C(=O)N[C@@H](Cc1c[nH]c2ccccc12)C(=O)N[C@@H](Cc1ccccc1)C(=O)O
Emax [1]: 53%

NC(=O)[C@H](Cc1ccccc1)NC(=O)[C@@H](Cc1c[nH]c2ccccc12)N1C(=O)O[C@H](CNC(=O)[C@@H](N)Cc2ccc(O)cc2)C1=O
Ki [2]: > 100 µM
metabolised at 4 h [3]: < 10%
Ki [4]: 0.24 µM
Ki [5]: > 100 µM
IC50 [6]: 0.016 nM
Emax [1]: 50%

NC(=O)[C@H](Cc1ccccc1)NC(=O)[C@H](Cc1c[nH]c2ccccc12)N1C(=O)O[C@H](CNC(=O)[C@@H](N)Cc2ccc(O)cc2)C1=O
Ki [2]: > 100 µM
Ki [4]: > 100 µM
Ki [5]: > 100 µM

NC(=O)[C@H](Cc1ccccc1)NC(=O)[C@H](Cc1c[nH]c2ccccc12)N1C(=O)O[C@@H](CNC(=O)[C@@H](N)Cc2ccc(O)cc2)C1=O
IC50 [7]: 0.00022 µM
Ki [2]: > 100 µM
MPE [8]: 42%
Activity [9]: Active
Ki [4]: > 100 µM
Ki [5]: 0.0098 µM
metabolised at 1 h [10]: < 5%
Emax [11]: 40%
Activity [12]: inactive
inhibition [13]: 40%
MPE [14]: 60%

NC(=O)[C@H](Cc1ccccc1)NC(=O)[C@@H](Cc1c[nH]c2ccccc12)N1C(=O)O[C@@H](CNC(=O)[C@@H](N)Cc2ccc(O)cc2)C1=O
Ki [2]: > 100 µM
Ki [4]: > 100 µM
Ki [5]: > 100 µM
